DNMT1 block – human DNMT1 methyltransferase inhibitors, primary screen, biochemical, molecular beacon, fluorescence, HinP1I cleavage, uHTS. AID 588458, 2011. actives 0.83% (n = 360,000). inhibition (reported as % activation of signal), % at 10 µM; in the data active = inhibition above about 50%
Scp-1 inhibitor – Scp-1 phosphatase inhibitors, primary screen, biochemical, colorimetric, uHTS | Carboxy-terminal domain RNA polymerase II polypeptide A small phosphatase 1 (Homo … | Recombinant Scp1, phosphopeptide, malachite green phosphate absorbance | inhibition, % at 20 µM | actives 0.88% (n = 340,000);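 active = inhibition above about 50% at 20 µM, limit read from the data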
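Incubation: 45 min enzyme reaction at room temperature / System: truncated SCP-1 phosphatase (76-261aa) / Reagent: Phospho 17-mer peptide substrate / Buffer or medium: Acidic Tris acetate buffer with magnesium and detergent / Signal: absorbance at 630 nm / Doses: one concentration, 20 µM, with 1.0% DMSO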
SUMO1 PPI mod – modulators of SUMO1 protein-protein interactions, primary screen, biochemical, uHTS | actives 0.33% (n = 360,000) | inhibition, % at 20 µM | Small ubiquitin-related modifier 1 (Homo sapiens), P63165 | SUMO1 binding to a labelled peptide, TR-FRET, 1 h; in the data active = inhibition above about 37%
HKDC1 inhibitor – HKDC1 hexokinase inhibitors, primary screen, biochemical, fluorescence, uHTS | recombinant HKDC1, G6PDH/diaphorase resazurin coupled fluorescence | Q2TB90 | actives 0.16% (n = 340,000) | inhibition, % at 20 µM;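 active = inhibition above about 35% when tested at 20 µM, limit read from the data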
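Assay system: in-house recombinant HK5 (HKDC1) enzyme. Input: HKDC1 at 5 µg/mL. Medium: Tris pH 8.0 buffer with MgCl2, Tween-20, BSA, BME. Dosing: single 20 µM dose. Schedule: 90 min reaction incubation at room temperature, dark. Signal: resazurin-to-resorufin fluorescence via G6PDH and diaphorase coupling, 525/613 nm. Controls: DMSO-enzyme wells negative, buffer-substituted wells positive.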
STEP inh – STEP phosphatase inhibitors, primary screen, biochemical, fluorescence intensity, uHTS; recombinant STEP, OMFP fluorogenic substrate; inhibition, % at 20 µM; actives 0.25% (n = 360,000);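 active = inhibition at 20 µM, scaled per plate between control wells, above about 37%, limit read from the data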
Target sequence (P54829 whole entry, looked up): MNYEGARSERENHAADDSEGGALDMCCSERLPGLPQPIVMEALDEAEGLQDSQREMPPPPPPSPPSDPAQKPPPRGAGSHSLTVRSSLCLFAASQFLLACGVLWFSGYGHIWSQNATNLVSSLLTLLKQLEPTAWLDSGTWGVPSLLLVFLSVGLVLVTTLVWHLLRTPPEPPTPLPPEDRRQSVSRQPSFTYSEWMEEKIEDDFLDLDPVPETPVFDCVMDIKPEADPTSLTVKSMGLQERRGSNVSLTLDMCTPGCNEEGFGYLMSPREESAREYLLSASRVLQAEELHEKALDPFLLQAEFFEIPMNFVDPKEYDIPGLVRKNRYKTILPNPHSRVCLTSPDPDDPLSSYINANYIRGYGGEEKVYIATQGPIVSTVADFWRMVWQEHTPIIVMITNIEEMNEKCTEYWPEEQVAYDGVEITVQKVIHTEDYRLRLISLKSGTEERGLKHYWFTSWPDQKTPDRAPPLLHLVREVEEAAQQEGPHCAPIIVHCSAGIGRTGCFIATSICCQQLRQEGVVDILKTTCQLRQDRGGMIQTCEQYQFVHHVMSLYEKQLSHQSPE
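Measure: Control-normalized % inhibition with plate pattern correction | Test system: STEP phosphatase, cell-free reaction | Medium: pH 6.0 Bis-Tris with DTT and Tween 20 | Technique: Fluorescence, 480/540 nm | Times: Reaction 20 min, ambient temperature | Doses: Single compound dose of 20 µM, 1% DMSO final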
LMPTP inh – LMPTP phosphatase inhibitors, primary screen, biochemical, fluorescence intensity, uHTS; Low molecular weight phosphotyrosine protein phosphatase (Homo sapiens), P24666; actives 0.22% (n = 360,000); recombinant LMPTP-A, OMFP fluorogenic substrate; AID 651560, 2012; inhibition, % at 20 µM;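 active = compounds that cut the enzyme signal by at least half of the control window in the single-dose screen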
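Test system: LMPTP-A phosphatase enzyme; input: 0.625 nM LMPTP-A final; reagent: OMFP substrate, 400 µM final; compound dosing: 20 µM single dose, 3% DMSO; incubation: 50 min dark incubation at room temperature; measured by: endpoint fluorescence intensity from OMFP dephosphorylation; measure: % inhibition relative to no-enzyme and uninhibited control wells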
HKDC1 act conf – HKDC1 hexokinase activators, confirmation, biochemical, single concentration. shares compounds with HKDC1 inhibitor. recombinant HKDC1, G6PDH/diaphorase resazurin fluorescence; stronger effect = lower value. inhibition, % at 20 µM. actives 14% (n = 740). AID 504708, 2011;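 active = inhibition at or below a set negative limit, negative inhibition meaning the enzyme was activated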
Large screens that a line does not name were inactive (follow-up assays come after a bar, where shown). In the library only some 1.8% were active in any assay of this set; here they are far more common.

Cn1c(=O)c2cc(NC(=O)CCc3cccnc3)ccc2n1Cc1cccc(C(F)(F)F)c1	none (no result: Scp-1 inhibitor, HKDC1 inhibitor)
CCOc1ccc(S(=O)(=O)Nc2cc(SCC(=O)O)c(O)c3ccccc23)cc1	HKDC1 inhibitor 60 | HKDC1 act conf inactive
O=C(O)CSc1cc(NS(=O)(=O)c2cccc([N+](=O)[O-])c2)c2ccccc2c1O	DNMT1 block 52, HKDC1 inhibitor 59 | HKDC1 act conf inactive
NC(=O)c1cc(S(=O)(=O)N2CCCC2)ccc1OCCOc1ccccc1	none
CC1(C)Cc2c(sc3[nH]c(=S)n(Cc4ccco4)c(=O)c23)CO1	none
COCCCN1C(=O)C(CC(=O)NC2CCCCC2)CC(C(=O)N2CCCCCC2)=C1C (centres undefined)	none (no result: DNMT1 block, Scp-1 inhibitor, HKDC1 inhibitor, STEP inh)
CN1CCN(C2=C(Cl)C(=O)c3ccccc3C2=O)CC1	DNMT1 block 87, SUMO1 PPI mod 62, HKDC1 inhibitor 44 | HKDC1 act conf inactive
Cc1nc2scc(C)n2c(=O)c1S(=O)(=O)Nc1ccc(OC(F)(F)F)cc1	none
CC1(C)CC[C@]2(C(=O)n3ccnc3)CC[C@]3(C)[C@H](C(=O)C=C4[C@@]5(C)C=C(C#N)C(=O)C(C)(C)[C@@H]5CC[C@]43C)[C@@H]2C1	DNMT1 block 60, SUMO1 PPI mod 44, HKDC1 inhibitor 48 | HKDC1 act conf inactive
CC(C)[C@H](NC(=O)c1ccccc1Cl)C(=O)OCC(=O)NC(=O)NCc1ccco1	none
O=C1C(Cl)=C(N2CCC(C(=O)O)CC2)C(=O)c2ccccc21	HKDC1 inhibitor 50 | HKDC1 act conf inactive
CCN(CC(=O)Nc1c(F)cccc1F)C(=O)c1ccc2c(c1)OCO2	none
COc1ccc(NS(=O)(=O)c2cccc(C(=O)N/N=C/c3ccccc3OC)c2)cc1	none
Cc1ccc(-n2c3nc(=O)[nH]c(=O)c-3cc3cc([N+](=O)[O-])ccc32)cc1C	HKDC1 inhibitor 61 | HKDC1 act conf inactive
CCCCNC(=O)C[C@@H]1C[C@@]2(C(=O)OC)CCCCC=C2N(CCC2=CCCCC2)C1=O	none (no result: DNMT1 block, Scp-1 inhibitor, HKDC1 inhibitor, STEP inh)
CCc1ccc(S(=O)(=O)Nc2cc(SCC(=O)O)c(O)c3ccccc23)cc1	SUMO1 PPI mod 45, HKDC1 inhibitor 54 | HKDC1 act conf inactive
COC1(NS(=O)(=O)c2ccc(Br)cc2)C(C)=CC(=O)C=C1C	HKDC1 inhibitor 50 | HKDC1 act conf inactive
CN1CCN(C2=C(NS(=O)(=O)c3ccccc3)C(=O)c3ccccc3C2=O)CC1	none
O=C(O)c1cccc(S(=O)(=O)Nc2ccc([N+](=O)[O-])cc2O)c1	none
CCOC(=O)[C@]12CCCC=C1N(Cc1ccccc1)C(=O)[C@H](CC(=O)NCC13CC4CC(CC(C4)C1)C3)C2	none (no result: DNMT1 block, Scp-1 inhibitor, HKDC1 inhibitor, STEP inh)
COc1cccc2cc(-c3cc(=O)oc4ccc(OCC(C)=O)cc34)oc12	none
Cc1ccc(C)c(S(=O)(=O)Nc2cc(SCC(=O)O)c(O)c3ccccc23)c1	SUMO1 PPI mod 91, HKDC1 inhibitor 63 | HKDC1 act conf inactive
NC(=O)C1CCN(C2=C(Cl)C(=O)c3ccccc3C2=O)CC1	HKDC1 inhibitor 47 | HKDC1 act conf inactive
CC1COCC(C)N1C1=C(Cl)C(=O)c2ccccc2C1=O (centres undefined)	HKDC1 inhibitor 38 | HKDC1 act conf inactive
O=C(N/N=C/c1ccc(O)cc1O)/C(=C/c1ccccc1)CCO	none | HKDC1 act conf inactive

Bioassay records deposited in PubChem by Sanford-Burnham Center for Chemical Genomics.
